Data reported in ChEMBL document CHEMBL1145022, “Hydantoin-substituted 4,6-dichloroindole-2-carboxylic acids as ligands with high affinity for the glycine binding site of the NMDA receptor” (J Med Chem, 2003).
Active and inactive are the calls of the source. The calls are words filed in the database; no cut-off is given here.

Tests used:
[1] = target: T1, Sodium channel alpha subunits; brain (Types I, II, III) (Rattus norvegicus) (UniProt P04775+P04774+P08104); experiment: Inhibition of [3H]batrachotoxin binding to rat brain sodium channels at 0.1 uM
[2] = target: T1, Sodium channel alpha subunits; brain (Types I, II, III) (Rattus norvegicus); experiment: Inhibition of [3H]batrachotoxin binding to rat brain sodium channels at 1 uM
[3] = target: T1, Sodium channel alpha subunits; brain (Types I, II, III) (Rattus norvegicus); experiment: Inhibition of [3H]batrachotoxin binding to rat brain sodium channels at 10 uM
[4] = target: T1, Sodium channel alpha subunits; brain (Types I, II, III) (Rattus norvegicus); experiment: Affinity for sodium channel site 2 up to 10 uM; Inactive; type: protein assay
[5] = Partition coefficient (logP); type: physicochemical; details: octanol/water
In short: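 Potentiometric titration in n-octanol/water; each Log P value is the mean of at least three independent experiments.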

T1 sequence (P04775 whole entry, looked up, other chains not shown): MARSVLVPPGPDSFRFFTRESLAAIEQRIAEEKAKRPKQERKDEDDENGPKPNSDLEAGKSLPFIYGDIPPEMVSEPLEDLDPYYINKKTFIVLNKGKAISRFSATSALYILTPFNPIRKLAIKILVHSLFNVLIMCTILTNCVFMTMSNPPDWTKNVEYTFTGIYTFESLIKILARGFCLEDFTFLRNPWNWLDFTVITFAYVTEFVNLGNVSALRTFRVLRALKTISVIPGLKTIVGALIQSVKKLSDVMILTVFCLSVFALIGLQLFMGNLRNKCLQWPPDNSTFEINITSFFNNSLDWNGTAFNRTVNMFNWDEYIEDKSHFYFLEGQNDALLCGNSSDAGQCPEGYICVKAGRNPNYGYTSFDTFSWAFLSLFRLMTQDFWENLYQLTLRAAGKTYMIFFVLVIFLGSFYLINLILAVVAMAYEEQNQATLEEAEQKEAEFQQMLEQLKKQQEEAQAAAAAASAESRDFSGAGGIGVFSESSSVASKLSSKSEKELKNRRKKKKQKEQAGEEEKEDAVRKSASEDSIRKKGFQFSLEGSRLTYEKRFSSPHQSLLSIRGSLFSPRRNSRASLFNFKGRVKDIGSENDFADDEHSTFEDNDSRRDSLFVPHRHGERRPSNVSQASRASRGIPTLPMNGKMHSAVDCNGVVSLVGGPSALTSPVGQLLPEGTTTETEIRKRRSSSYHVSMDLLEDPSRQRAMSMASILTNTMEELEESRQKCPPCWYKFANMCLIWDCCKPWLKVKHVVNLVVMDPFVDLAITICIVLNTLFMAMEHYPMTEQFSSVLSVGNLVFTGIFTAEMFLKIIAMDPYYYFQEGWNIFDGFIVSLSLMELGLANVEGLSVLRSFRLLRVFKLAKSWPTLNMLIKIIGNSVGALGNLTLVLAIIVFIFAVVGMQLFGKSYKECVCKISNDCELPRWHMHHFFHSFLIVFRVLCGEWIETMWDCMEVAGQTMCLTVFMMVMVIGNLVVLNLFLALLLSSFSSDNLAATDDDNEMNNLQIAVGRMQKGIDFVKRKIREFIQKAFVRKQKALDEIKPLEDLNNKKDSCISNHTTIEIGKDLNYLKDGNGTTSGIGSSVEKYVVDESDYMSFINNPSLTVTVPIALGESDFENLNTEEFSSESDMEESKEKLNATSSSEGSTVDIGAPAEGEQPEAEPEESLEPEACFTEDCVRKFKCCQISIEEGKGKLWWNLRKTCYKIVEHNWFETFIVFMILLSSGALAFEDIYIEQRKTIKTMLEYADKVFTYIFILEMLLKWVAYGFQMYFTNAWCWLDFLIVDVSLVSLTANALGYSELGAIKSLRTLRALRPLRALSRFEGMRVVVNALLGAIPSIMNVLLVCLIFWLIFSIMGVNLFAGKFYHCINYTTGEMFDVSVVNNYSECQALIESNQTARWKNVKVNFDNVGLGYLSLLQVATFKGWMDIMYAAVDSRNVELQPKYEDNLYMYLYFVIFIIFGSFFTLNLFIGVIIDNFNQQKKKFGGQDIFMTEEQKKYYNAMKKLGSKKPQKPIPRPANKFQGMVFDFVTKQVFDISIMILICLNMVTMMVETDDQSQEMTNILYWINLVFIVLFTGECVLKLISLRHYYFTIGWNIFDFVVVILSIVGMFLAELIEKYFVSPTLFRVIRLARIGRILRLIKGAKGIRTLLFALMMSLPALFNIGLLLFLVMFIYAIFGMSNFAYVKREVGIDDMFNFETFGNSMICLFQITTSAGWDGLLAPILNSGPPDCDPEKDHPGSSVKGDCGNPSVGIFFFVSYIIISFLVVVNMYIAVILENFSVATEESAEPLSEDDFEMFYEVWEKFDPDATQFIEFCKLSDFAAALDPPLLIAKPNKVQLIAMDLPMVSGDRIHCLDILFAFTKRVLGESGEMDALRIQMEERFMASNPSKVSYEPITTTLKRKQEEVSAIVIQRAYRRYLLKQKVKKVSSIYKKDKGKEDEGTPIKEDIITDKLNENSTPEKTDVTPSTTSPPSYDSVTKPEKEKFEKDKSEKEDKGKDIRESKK
T1 sequence (P08104 whole entry, looked up, other chains not shown): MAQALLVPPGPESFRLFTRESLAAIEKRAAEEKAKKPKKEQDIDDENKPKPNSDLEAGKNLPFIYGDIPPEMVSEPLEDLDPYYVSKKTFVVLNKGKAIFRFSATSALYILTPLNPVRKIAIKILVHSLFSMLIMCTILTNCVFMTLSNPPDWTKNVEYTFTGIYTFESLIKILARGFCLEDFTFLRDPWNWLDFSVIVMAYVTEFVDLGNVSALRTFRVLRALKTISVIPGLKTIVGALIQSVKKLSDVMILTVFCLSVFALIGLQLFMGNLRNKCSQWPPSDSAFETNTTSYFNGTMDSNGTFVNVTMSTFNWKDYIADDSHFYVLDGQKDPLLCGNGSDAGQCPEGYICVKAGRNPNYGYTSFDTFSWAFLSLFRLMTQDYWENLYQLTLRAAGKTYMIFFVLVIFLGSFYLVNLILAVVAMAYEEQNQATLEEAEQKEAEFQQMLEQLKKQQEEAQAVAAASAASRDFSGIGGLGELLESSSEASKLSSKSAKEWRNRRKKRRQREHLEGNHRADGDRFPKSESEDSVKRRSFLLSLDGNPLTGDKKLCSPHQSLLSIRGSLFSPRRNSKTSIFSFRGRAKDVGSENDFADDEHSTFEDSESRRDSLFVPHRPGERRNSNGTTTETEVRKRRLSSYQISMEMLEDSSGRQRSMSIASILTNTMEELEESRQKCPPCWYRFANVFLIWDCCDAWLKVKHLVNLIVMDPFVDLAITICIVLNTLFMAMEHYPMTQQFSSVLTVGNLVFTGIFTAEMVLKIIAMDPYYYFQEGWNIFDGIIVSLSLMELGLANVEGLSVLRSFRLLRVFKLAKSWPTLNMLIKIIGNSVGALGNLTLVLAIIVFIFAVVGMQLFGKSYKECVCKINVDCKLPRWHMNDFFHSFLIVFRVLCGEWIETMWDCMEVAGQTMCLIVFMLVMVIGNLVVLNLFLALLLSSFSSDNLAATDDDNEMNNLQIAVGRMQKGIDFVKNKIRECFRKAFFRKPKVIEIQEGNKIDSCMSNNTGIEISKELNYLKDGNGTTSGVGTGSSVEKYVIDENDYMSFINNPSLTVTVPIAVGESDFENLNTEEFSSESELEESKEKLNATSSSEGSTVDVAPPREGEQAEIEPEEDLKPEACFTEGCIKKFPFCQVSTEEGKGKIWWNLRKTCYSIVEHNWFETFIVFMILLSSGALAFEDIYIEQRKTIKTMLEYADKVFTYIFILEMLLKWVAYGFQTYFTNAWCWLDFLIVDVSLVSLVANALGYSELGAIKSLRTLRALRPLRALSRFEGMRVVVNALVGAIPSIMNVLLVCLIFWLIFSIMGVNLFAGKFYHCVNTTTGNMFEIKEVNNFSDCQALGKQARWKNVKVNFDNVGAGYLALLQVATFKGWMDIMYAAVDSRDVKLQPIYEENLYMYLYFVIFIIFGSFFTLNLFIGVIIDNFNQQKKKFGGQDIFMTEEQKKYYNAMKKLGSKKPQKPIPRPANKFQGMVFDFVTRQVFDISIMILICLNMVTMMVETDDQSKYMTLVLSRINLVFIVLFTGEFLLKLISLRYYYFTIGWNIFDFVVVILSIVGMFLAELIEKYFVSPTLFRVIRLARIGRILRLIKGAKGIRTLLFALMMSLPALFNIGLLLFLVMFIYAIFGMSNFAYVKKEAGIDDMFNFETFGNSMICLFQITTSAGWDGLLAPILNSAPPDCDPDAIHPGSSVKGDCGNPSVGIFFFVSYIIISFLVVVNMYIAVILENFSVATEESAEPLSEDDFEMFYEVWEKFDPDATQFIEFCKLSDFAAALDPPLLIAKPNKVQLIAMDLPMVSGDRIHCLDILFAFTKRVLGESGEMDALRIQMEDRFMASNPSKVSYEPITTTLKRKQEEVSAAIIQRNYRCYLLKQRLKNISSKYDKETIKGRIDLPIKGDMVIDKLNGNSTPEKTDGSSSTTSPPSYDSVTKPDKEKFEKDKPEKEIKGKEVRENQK

Structure (SMILES): CC(C)C1C(=O)N(c2ccccc2)C(=O)N1Cc1c(C(=O)O)[nH]c2cc(Cl)cc(Cl)c12 (stereo not drawn)
- inhibition [1]: 11%
- inhibition [2]: 8%
- inhibition [3]: 29%

Structure (SMILES): O=C(O)c1[nH]c2cc(Cl)cc(Cl)c2c1CN1CC(=O)N(c2ccccc2)C1=O
- IA [4]: inactive
- logP [5]: 2.16

Structure (SMILES): O=C(NCc1c(C(=O)O)[nH]c2cc(Cl)cc(Cl)c12)Nc1ccccc1
- logP [5]: 2.83

Structure (SMILES): O=C(NCc1c(C(=O)O)[nH]c2cc(Cl)cc(Cl)c12)c1ccccc1
- logP [5]: 2.36

Structure (SMILES): O=C(O)c1[nH]c2cc(Cl)cc(Cl)c2c1CNS(=O)(=O)c1ccccc1
- logP [5]: 3.1
